# Experimental data published in article PMC8596699 (Chemmedchem, 2021).
# Target: T1, DMT1 (SLC11A2) (Homo sapiens, UniProt P49281)
# T1 sequence (P49281 1-568): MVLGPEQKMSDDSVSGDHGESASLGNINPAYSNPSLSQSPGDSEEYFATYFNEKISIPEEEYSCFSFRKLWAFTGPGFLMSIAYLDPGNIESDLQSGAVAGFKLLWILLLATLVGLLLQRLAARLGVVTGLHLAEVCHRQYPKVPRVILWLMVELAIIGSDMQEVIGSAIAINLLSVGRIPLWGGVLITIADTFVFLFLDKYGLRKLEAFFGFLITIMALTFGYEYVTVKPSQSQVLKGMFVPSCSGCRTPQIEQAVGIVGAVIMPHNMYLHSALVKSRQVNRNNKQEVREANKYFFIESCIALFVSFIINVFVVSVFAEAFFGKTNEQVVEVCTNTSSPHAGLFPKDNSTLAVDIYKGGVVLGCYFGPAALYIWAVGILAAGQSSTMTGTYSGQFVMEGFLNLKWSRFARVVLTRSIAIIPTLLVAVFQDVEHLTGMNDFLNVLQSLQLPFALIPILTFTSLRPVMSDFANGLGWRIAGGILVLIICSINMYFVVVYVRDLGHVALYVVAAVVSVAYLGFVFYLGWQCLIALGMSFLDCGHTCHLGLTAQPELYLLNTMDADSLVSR
# Assay: Radioactive 55Fe uptake assay in HEK293 cells stably overexpressing DMT1
# Assay type: cell-based
# How it was run: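 HEK293 cells stably expressing human DMT1 (pIRES2 DsRed-Express2, geneticin 500 μg/mL) were seeded at 50,000 cells/well for 24 h. Cells were preincubated 5 min in uptake buffer, pH 5.5, with a range of test compound. ⁵⁵Fe²⁺ (1 μM) with ascorbate and unlabelled Fe²⁺ was then added for 15 min at room temperature. After ice-cold washes, uptake was read by scintillation counting as % of DMSO control. IC50 came from a 4-parameter logistic fit (two experiments in triplicate), and LE was derived from IC50.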
structure (smiles),measurement,setting,value
CC1CCc2sc(C(=O)O)cc2C1 (centres unmarked) [compound 2],IC50,,525 ± 65 µM
same,ligand efficiency LE,from DMT1 IC50,0.35 kcal^.mol^−1
